Test results reported in ChEMBL document CHEMBL4033793, “Potent and Selective Inhibitors of Human Sirtuin 5” (J Med Chem, 2018).
The source made the active and inactive calls. The rule behind the calls is not given here. Starred links: 1 amine or outer side, 2 acyl side, 3 side chain; linkers in the order of their positions; H or OH if unused. Positions of bridges follow the written chain, without caps; N, C: chain ends. Non-standard residues stand in square brackets, D forms with d. Residues, ends and D or L forms follow the SMILES beside them. *: point of attachment. X2 = O=C(CCCC[C@@H]1SC[C@@H]2NC(=O)N[C@@H]21)NCCCOCCOCCOCCCN*; X67 = O=C(O)CCNC(=S)NCCCC[C@H](N[*:1])C(=O)[*:2]; X1 = O=C(O)[C@H](CC(=O)*)Sc1ccc2ccccc2c1; Suberoyl = O=C(CCCCCCC(=O)[*:2])[*:1]; β3hR = N=C(N)NCCC[C@H](N)CC(=O)O; Suc = O=C(CCC(=O)[*:2])[*:1]; Bz = O=C(c1ccccc1)*

What was measured:
[1] = molecular target: T1, NAD-dependent protein deacylase sirtuin-5, mitochondrial (Homo sapiens, UniProt Q9NXA8); test: Inhibition of recombinant human N-terminal His-tagged SIRT5 (34 to 269 residues) expressed in Escherichia coli Transetta(DE3) cells using Benzyl Lys(Succinyl)-AMC substrate after 2 hrs by fluorescence assay
Target sequence in this assay (Q9NXA8 whole entry, the tested form may be a part): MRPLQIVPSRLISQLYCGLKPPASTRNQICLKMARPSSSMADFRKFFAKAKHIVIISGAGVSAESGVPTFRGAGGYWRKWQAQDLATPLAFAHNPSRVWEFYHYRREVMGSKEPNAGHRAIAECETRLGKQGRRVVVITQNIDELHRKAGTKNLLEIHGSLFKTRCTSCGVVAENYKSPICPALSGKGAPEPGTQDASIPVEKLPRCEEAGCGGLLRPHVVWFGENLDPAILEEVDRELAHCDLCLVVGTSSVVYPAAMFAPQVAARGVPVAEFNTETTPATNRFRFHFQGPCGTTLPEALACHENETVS

[2] = molecular target: T1, NAD-dependent protein deacylase sirtuin-5, mitochondrial; test: Inhibition of human SIRT5
Target sequence in this assay (Q9NXA8 whole entry, the tested form may be a part): as above

[3] = molecular target: T2, NAD-dependent protein deacetylase sirtuin-2 (Homo sapiens) (UniProt Q8IXJ6); test: Inhibition of SIRT2 (unknown origin) up to 50 uM using Bz-GVLK(acetyl)EYGV-NH2 as substrate after 8 mins by HPLC analysis
T2 sequence (whole entry): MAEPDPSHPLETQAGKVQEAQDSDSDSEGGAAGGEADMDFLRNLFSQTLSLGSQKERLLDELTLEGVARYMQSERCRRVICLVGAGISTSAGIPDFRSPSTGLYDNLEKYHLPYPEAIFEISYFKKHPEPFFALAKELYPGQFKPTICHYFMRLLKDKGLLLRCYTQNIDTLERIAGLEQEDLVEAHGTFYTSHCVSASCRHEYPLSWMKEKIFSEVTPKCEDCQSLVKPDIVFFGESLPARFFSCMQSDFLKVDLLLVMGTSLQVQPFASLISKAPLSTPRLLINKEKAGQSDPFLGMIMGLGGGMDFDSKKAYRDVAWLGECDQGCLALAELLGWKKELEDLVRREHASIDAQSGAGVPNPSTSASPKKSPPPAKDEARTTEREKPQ
Summary of the method: (§1)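 HPLC activity assay at 37°C with 0 or 50 µM inhibitor, 500 µM NAD+, 5% DMSO, 0.1 µM enzyme and 50 µM substrate, in 20 mM Tris, 150 mM NaCl, 5 mM MgCl2, pH 7.8. Incubation 8 min for SIRT1-3 and 6 min for SIRT6. Stopped with TFA-water (1:9), then analysed by reversed-phase HPLC with detection at 260 nm.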

[4] = molecular target: T3, NAD-dependent protein deacetylase sirtuin-3, mitochondrial (Homo sapiens) (UniProt Q9NTG7); test: Inhibition of SIRT3 (unknown origin) up to 50 uM using Bz-GVLK(acetyl)EYGV-NH2 as substrate after 8 mins by HPLC analysis; summary of the method: as §1
T3 sequence (whole entry): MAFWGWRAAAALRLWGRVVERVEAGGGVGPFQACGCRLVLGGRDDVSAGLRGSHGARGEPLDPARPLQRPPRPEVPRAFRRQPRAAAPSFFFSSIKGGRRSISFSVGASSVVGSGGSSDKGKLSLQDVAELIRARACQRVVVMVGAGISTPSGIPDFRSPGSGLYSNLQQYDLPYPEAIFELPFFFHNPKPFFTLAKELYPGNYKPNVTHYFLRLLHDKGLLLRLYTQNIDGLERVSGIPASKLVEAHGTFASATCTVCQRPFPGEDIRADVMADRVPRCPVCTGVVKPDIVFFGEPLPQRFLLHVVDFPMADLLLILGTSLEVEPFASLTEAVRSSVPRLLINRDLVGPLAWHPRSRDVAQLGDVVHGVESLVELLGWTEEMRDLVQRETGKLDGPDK

[5] = molecular target: T1, NAD-dependent protein deacylase sirtuin-5, mitochondrial; test: Binding affinity to human N-terminal biotinylated SIRT5 by surface plasmon resonance spectroscopy
Summary of the method: (§2)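 Surface plasmon resonance: N-terminally biotinylated Sirt5 (biotinylated via Trypsiligase) immobilized on a streptavidin-coated sensor chip at about 1800 RU. Biotinylated ligand injected at 50 nM in PBS (4 mM KH2PO4, 16 mM Na2HPO4, 115 mM NaCl, pH 7.4). Kinetic constants and affinity obtained by fitting to a 1:1 Langmuir binding model.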
Target sequence in this assay (Q9NXA8 whole entry, the tested form may be a part): as the sequence (Q9NXA8 whole entry, the tested form may be a part) above

[6] = molecular target: T4, NAD-dependent protein deacetylase sirtuin-1 (Homo sapiens) (UniProt Q96EB6); test: Inhibition of SIRT1 (unknown origin) up to 50 uM using Bz-GVLK(acetyl)EYGV-NH2 as substrate after 8 mins by HPLC analysis; summary of the method: as §1
T4 sequence (whole entry): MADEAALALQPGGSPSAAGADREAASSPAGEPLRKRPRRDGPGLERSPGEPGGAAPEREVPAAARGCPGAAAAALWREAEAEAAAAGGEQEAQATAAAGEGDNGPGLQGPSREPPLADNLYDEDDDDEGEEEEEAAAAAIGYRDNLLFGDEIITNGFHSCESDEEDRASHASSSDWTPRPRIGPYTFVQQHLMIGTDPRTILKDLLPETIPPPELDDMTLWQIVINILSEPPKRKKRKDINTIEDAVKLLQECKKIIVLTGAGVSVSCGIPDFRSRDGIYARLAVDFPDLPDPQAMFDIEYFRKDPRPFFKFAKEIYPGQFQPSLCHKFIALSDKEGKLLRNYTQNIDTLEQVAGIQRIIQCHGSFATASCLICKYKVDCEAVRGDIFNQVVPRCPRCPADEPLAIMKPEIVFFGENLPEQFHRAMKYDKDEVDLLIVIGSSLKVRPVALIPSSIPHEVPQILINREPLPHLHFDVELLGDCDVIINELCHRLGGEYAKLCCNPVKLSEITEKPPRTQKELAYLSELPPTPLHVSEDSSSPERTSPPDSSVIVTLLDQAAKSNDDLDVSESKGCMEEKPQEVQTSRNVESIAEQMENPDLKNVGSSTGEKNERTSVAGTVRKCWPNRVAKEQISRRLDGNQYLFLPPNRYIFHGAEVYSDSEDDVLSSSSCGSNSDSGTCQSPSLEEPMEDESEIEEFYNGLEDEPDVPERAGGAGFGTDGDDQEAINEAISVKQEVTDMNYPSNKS

[7] = molecular target: NAD-dependent protein deacylase sirtuin-6 (Homo sapiens) (UniProt Q8N6T7); test: Inhibition of SIRT6 (unknown origin) up to 50 uM using Ac-EALPKK(myristoyl)TGGNH2 as substrate after 6 mins by HPLC analysis; summary of the method: as §1
[8] = molecular target: T1, NAD-dependent protein deacylase sirtuin-5, mitochondrial; test: Inhibition of human recombinant N-terminal Strep2-tagged SIRT5 expressed in Escherichia coli BL21 (DE3) using Abz-GVLK(glutaryl)AY(NO2)GV-NH2 as substrate in presence of NAD+ by fluorescence assay
Target sequence in this assay (Q9NXA8 whole entry, the tested form may be a part): as the sequence (Q9NXA8 whole entry, the tested form may be a part) above

[9] = molecular target: T3, NAD-dependent protein deacetylase sirtuin-3, mitochondrial (Homo sapiens); test: Binding affinity to human recombinant N-terminal strep2-tagged SIRT3 (114 to 380 residues) expressed in Escherichia coli BL21 (DE3) at 100 uM by SDS-PAGE/LC-MS based pull down assay
Summary of the method: (§3)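 Streptavidin agarose (0.5 ml bed volume) loaded with biotinylated inhibitor (100 µM in PBS) for 30 min, then washed with PBST. Bound protein eluted with 200 mM NaOH; eluates analysed by SDS-PAGE and LC-MS.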

[10] = molecular target: T2, NAD-dependent protein deacetylase sirtuin-2 (Homo sapiens); test: Binding affinity to human recombinant N-terminal strep2-tagged SIRT2 (43 to 356 residues) expressed in Escherichia coli BL21 (DE3) at 100 uM by SDS-PAGE/LC-MS based pull down assay; summary of the method: as §3
[11] = molecular target: T1, NAD-dependent protein deacylase sirtuin-5, mitochondrial; test: Binding affinity to human N-terminal biotinylated SIRT5 assessed as dissociation rate constant by surface plasmon resonance spectroscopy; summary of the method: as §2
Target sequence in this assay (Q9NXA8 37-310 limits assumed): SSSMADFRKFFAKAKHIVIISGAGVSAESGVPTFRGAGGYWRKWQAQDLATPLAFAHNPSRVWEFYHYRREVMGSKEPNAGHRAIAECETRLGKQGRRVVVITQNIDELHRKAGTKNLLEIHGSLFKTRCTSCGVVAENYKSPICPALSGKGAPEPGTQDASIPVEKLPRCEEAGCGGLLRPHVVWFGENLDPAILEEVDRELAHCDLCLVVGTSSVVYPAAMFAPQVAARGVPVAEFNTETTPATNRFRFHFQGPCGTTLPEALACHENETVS

[12] = molecular target: T1, NAD-dependent protein deacylase sirtuin-5, mitochondrial; test: Binding affinity to human recombinant N-terminal strep2-tagged SIRT5 expressed in Escherichia coli BL21 (DE3) at 100 uM by SDS-PAGE/LC-MS based pull down assay; summary of the method: as §3
Target sequence in this assay (Q9NXA8 37-310 limits assumed): as above

[13] = molecular target: T1, NAD-dependent protein deacylase sirtuin-5, mitochondrial; test: Competitive inhibition of human recombinant N-terminal Strep2-tagged SIRT5 expressed in Escherichia coli BL21 (DE3) using Abz-GVLK(glutaryl)AY(NO2)GV-NH2 as substrate in presence of NAD+ by fluorescence assay
Summary of the method: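 Continuous trypsin-coupled fluorescence assay at 37°C: 10 nM SIRT5, 500 µM NAD+, 500 nM trypsin, 5% DMSO, 0.025-5 µM substrate, 0.01-20 µM inhibitor. Buffer: 20 mM Tris, 150 mM NaCl, 5 mM MgCl2, pH 7.8. Excitation 320 nm, emission 420 nm. Measured in duplicate; IC50 determined at 0.03 µM substrate by log(inhibitor) vs normalized response fit.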
Target sequence in this assay (Q9NXA8 whole entry, the tested form may be a part): as the sequence (Q9NXA8 whole entry, the tested form may be a part) above

[14] = molecular target: T1, NAD-dependent protein deacylase sirtuin-5, mitochondrial; test: Inhibition of SIRT5 (unknown origin) using GGQSLK[succ]FGKG as substrate after 30 mins
Target sequence in this assay (Q9NXA8 whole entry, the tested form may be a part): as above

NAD-dependent protein deacylase sirtuin-6 (Homo sapiens), sequence (Q8N6T7 whole entry): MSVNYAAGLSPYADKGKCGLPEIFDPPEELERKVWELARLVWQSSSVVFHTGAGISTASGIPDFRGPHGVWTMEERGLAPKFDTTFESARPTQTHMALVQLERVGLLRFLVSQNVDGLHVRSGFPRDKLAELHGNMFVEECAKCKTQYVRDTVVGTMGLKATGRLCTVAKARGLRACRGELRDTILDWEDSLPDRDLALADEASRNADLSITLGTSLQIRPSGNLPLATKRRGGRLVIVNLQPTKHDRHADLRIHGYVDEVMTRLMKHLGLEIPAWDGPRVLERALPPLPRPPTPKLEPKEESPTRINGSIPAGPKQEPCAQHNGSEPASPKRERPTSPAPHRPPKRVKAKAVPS

With N#C/C(=C\c1ccc(-c2ccc(C(=O)O)cc2)o1)C(=O)Nc1ccc(C#N)c(F)c1 the IC50 [1] was 5.6 µM.
Work on CC(=O)N[C@H]1CCCCNC(=O)CCCCCCC(=O)NCCCC[C@@H](C(=O)N[C@H](C(N)=O)[C@@H](C)O)NC(=O)[C@H](CCCCNC(=S)NCCC(=O)O)NC(=O)C[C@H](CCCNC(=N)N)NC1=O (Ac-K[β3hR][X67]KT-NH2; linker 1-4 via Suberoyl) yielded an IC50 [2] of 7.5 µM.
In the case of CC(C)C[C@H](NC(=O)[C@@H](NC(=O)CNC(=O)c1ccccc1)C(C)C)C(=O)N[C@@H](CCCCNC(=O)C[C@H](Sc1ccc2ccccc2c1)C(=O)O)C(=O)N[C@@H](CCC(=O)O)C(=O)N[C@@H](Cc1ccc(O)cc1)C(=O)NCC(=O)N[C@H](C(N)=O)C(C)C (Bz-GVLK(X1)EYGV-NH2), the inhibition [3] is reported as “inactive”, the inhibition [4] is reported as “inactive” and the Kd [5] is reported as 0.01 nM. The inhibition [6] was “inactive”, the inhibition [7] was “inactive” and the IC50 [8] was 30.3 nM.
For CC(C)C[C@H](NC(=O)[C@@H](NC(=O)CNC(=O)CCC(=O)NCCCOCCOCCOCCCNC(=O)CCCC[C@@H]1SC[C@@H]2NC(=O)N[C@@H]21)C(C)C)C(=O)N[C@@H](CCCCNC(=O)C[C@H](Sc1ccc2ccccc2c1)C(=O)O)C(=O)N[C@@H](CCC(=O)O)C(=O)N[C@@H](Cc1ccc(O)cc1)C(=O)NCC(=O)N[C@H](C(N)=O)C(C)C ({X2-Suc}-GVLK(X1)EYGV-NH2), the Activity [9] was “inactive”, the Activity [10] was “inactive” and the koff [11] was 0.00015 s⁻¹. For the same compound, the Kd [5] was 0.12 nM, the Activity [12] was “Active” and the Ki [13] was 13.6 nM. For the same compound, the IC50 [8] was 19.1 nM.
Work on O=C1c2c(O)cccc2Cc2cccc(O)c21 [ANTHRALIN] yielded an IC50 [14] of 100 nM and an IC50 [8] of 453000 nM.
